Data on ten compounds can be found in ChEMBL document CHEMBL1141140, “Antifungal agents. 11. N-substituted derivatives of 1-[(aryl)(4-aryl-1H-pyrrol-3-yl)methyl]-1H-imidazole: synthesis, anti-Candida activity, and QSAR studies” (2005).

Experiment [1] has as its system Candida albicans. As to the kind of experiment: In vitro minimal inhibitory concentration against Candida albicans with percentage of resistant strains %R = 33.33 (MIC > 64 ug/mL) at a range of 0.25-0.5 ug/mL. The experiment is classed as functional.
In experiment [2] the test system is Candida albicans. As to the kind of experiment: In vitro concentration causing 90% inhibition of Candida albicans with percentage of resistant strains %R = 33.33 (MIC > 64 ug/mL) at a range of 0.25-0.5 ug/mL. Format: functional.
Experiment [3] deals with Candida albicans. As to the kind of experiment: In vitro concentration causing 50% inhibition of Candida albicans with percentage of resistant strains %R = 33.33 (MIC > 64 ug/mL) at a range of 0.25-0.5 ug/mL. The experiment is classed as functional.
Experiment [4] has as its system Candida albicans. As to the kind of experiment: Ratio of the in vitro minimal inhibitory to that of bifonazole against Candida albicans (MIC(compound)/MIC(bifonazole)). Format: functional. The gist of the method: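 Broth microdilution per NCCLS M27-A2 against 12 Candida albicans strains (AIDS oropharyngeal, HIV vulvovaginitis isolates, ATCC 24433 and 20891, lab strains 3153 and CA2). Inoculum ~10^4 cells/mL in RPMI 1640, pH 7.0; DMSO stocks 6.4 mg/mL, twofold dilutions 0.016–64 μg/mL; read at 24 h, 28 °C, no visible growth. Mean MIC over strains converted to μmol/mL, divided by bifonazole MIC.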

Experiment [5] relates to Candida albicans. As to the kind of experiment: In vitro concentration causing 50% inhibition of Candida albicans with percentage of resistant strains %R = 25 (MIC > 64 ug/mL) at a range of 0.5-2 ug/mL. Format: functional.
Experiment [6] relates to Candida albicans. As to the kind of experiment: In vitro concentration causing 90% inhibition of Candida albicans with percentage of resistant strains %R = 25 (MIC > 64 ug/mL) at a range of 0.5-2 ug/mL. Format: functional.
For experiment [7], the system named is Candida albicans. As to the kind of experiment: In vitro minimal inhibitory concentration against Candida albicans with percentage of resistant strains %R = 25 (MIC > 64 ug/mL) at a range of 0.5-2 ug/mL. Format: functional.
Experiment [8] relates to Candida albicans. As to the kind of experiment: In vitro concentration causing 50% inhibition of Candida albicans with percentage of resistant strains %R = 50 (MIC > 64 ug/mL) at a range of 0.125-2 ug/mL. The experiment is classed as functional.
Experiment [9] concerns Candida albicans. As to the kind of experiment: In vitro concentration causing 90% inhibition of Candida albicans with percentage of resistant strains %R = 50 (MIC > 64 ug/mL) at a range of 0.125-2 ug/mL. Format: functional.
Experiment [10] deals with Candida albicans. As to the kind of experiment: In vitro minimal inhibitory concentration against Candida albicans with percentage of resistant strains %R = 50 (MIC > 64 ug/mL) at a range of 0.125-2 ug/mL. The experiment is classed as functional.
For experiment [11], the system named is Candida albicans. As to the kind of experiment: In vitro minimal inhibitory concentration against Candida albicans with percentage of resistant strains %R = 36 (MIC > 64 ug/mL) at a range of 0.5-2 ug/mL. The experiment is classed as functional.
The test system of experiment [12] is Candida albicans. As to the kind of experiment: In vitro concentration causing 50% inhibition of Candida albicans with percentage of resistant strains %R = 36 (MIC > 64 ug/mL) at a range of 0.5-2 ug/mL. Format: functional.
The test system of experiment [13] is Candida albicans. As to the kind of experiment: In vitro concentration causing 90% inhibition of Candida albicans with percentage of resistant strains %R = 36 (MIC > 64 ug/mL) at a range of 0.5-2 ug/mL. Format: functional.
Experiment [14] relates to Candida albicans. As to the kind of experiment: In vitro concentration causing 50% inhibition of Candida albicans with percentage of resistant strains %R = 0 (MIC > 64 ug/mL) at a range of 0.062-0.5 ug/mL. Format: functional.
For experiment [15], the system named is Candida albicans. As to the kind of experiment: In vitro minimal inhibitory concentration against Candida albicans with percentage of resistant strains %R = 0 (MIC > 64 ug/mL) at a range of 0.062-0.5 ug/mL. The experiment is classed as functional.
The test system of experiment [16] is Candida albicans. As to the kind of experiment: In vitro concentration causing 90% inhibition of Candida albicans with percentage of resistant strains %R = 0 (MIC > 64 ug/mL) at a range of 0.062-0.5 ug/mL. Format: functional.
For experiment [17], the system named is Candida albicans. As to the kind of experiment: In vitro minimal inhibitory concentration against Candida albicans with percentage of resistant strains %R = 33.33 (MIC > 64 ug/mL) at a range of 0.125-2 ug/mL. Format: functional.
Experiment [18] relates to Candida albicans. As to the kind of experiment: In vitro concentration causing 90% inhibition of Candida albicans with percentage of resistant strains %R = 33.33 (MIC > 64 ug/mL) at a range of 0.125-2 ug/mL. The experiment is classed as functional.
The subject of experiment [19] is Candida albicans. As to the kind of experiment: In vitro concentration causing 50% inhibition of Candida albicans with percentage of resistant strains %R = 33.33 (MIC > 64 ug/mL) at a range of 0.125-2 ug/mL. The experiment is classed as functional.
Experiment [20] deals with Candida albicans. As to the kind of experiment: In vitro minimal inhibitory concentration against Candida albicans with percentage of resistant strains %R = 41.66 (MIC > 64 ug/mL) at a range of 0.25-4 ug/mL. Format: functional.
In experiment [21] the test system is Candida albicans. As to the kind of experiment: In vitro concentration causing 90% inhibition of Candida albicans with percentage of resistant strains %R = 41.66 (MIC > 64 ug/mL) at a range of 0.25-4 ug/mL. The experiment is classed as functional.
Experiment [22] deals with Candida albicans. As to the kind of experiment: In vitro concentration causing 50% inhibition of Candida albicans with percentage of resistant strains %R = 41.66 (MIC > 64 ug/mL) at a range of 0.25-4 ug/mL. Format: functional.
For experiment [23], the system named is Candida albicans. As to the kind of experiment: In vitro concentration causing 50% inhibition of Candida albicans with percentage of resistant strains %R = 33.3 (MIC > 64 ug/mL) at a range of 0.25-32 ug/mL.
The subject of experiment [24] is Candida albicans. As to the kind of experiment: In vitro minimal inhibitory concentration against Candida albicans with percentage of resistant strains %R = 33.3 (MIC > 64 ug/mL) at a range of 0.25-32 ug/mL.
Experiment [25] relates to Candida albicans. As to the kind of experiment: In vitro concentration causing 90% inhibition of Candida albicans with percentage of resistant strains %R = 33.3 (MIC > 64 ug/mL) at a range of 0.25-32 ug/mL.
Experiment [26] deals with Candida albicans. As to the kind of experiment: In vitro minimal inhibitory concentration against Candida albicans with percentage of resistant strains %R = 0 (MIC > 64 ug/mL) at a range of 0.016-0.5 ug/mL. The experiment is classed as functional.
The subject of experiment [27] is Candida albicans. As to the kind of experiment: In vitro concentration causing 90% inhibition of Candida albicans with percentage of resistant strains %R = 0 (MIC > 64 ug/mL) at a range of 0.016-0.5 ug/mL. Format: functional.
Experiment [28] has as its system Candida albicans. As to the kind of experiment: In vitro concentration causing 50% inhibition of Candida albicans with percentage of resistant strains %R = 0 (MIC > 64 ug/mL) at a range of 0.016-0.5 ug/mL. Format: functional.
The subject of experiment [29] is Candida albicans. As to the kind of experiment: In vitro concentration causing 50% inhibition of Candida albicans with percentage of resistant strains %R = 33.3 (MIC > 64 ug/mL) at a range of 0.065-4 ug/mL. The experiment is classed as functional.
Experiment [30] relates to Candida albicans. As to the kind of experiment: In vitro minimal inhibitory concentration against Candida albicans with percentage of resistant strains %R = 33.3 (MIC > 64 ug/mL) at a range of 0.065-4 ug/mL. Format: functional.
Experiment [31] concerns Candida albicans. As to the kind of experiment: In vitro concentration causing 90% inhibition of Candida albicans with percentage of resistant strains %R = 33.3 (MIC > 64 ug/mL) at a range of 0.065-4 ug/mL. Format: functional.

Values after ≈ are worked out from the molar mass of the structure shown.

Compound `Clc1ccc(-c2c[nH]cc2C(c2ccc(Cl)cc2Cl)n2ccnc2)cc1` (stereo not given) returned an MIC in the experiment on Candida albicans [1] of 4.2 µg/mL (≈ 10.4 µM). In the experiment with Candida albicans [2], this compound yielded an MIC90 of 0.5 µg/mL (≈ 1.24 µM). The same compound registered an MIC50 against Candida albicans [3] of 0.25 µg/mL (≈ 0.621 µM). In addition, in the experiment with Candida albicans [4], the Ratio came out at 0.92.
Regarding `CCn1cc(-c2ccc(Cl)cc2)c(C(c2ccc(Cl)cc2Cl)n2ccnc2)c1` (stereo not given), in the experiment on Candida albicans [5], the MIC50 came out at 2 µg/mL (≈ 4.64 µM). The same compound came in with an MIC90 against Candida albicans [6] of 2 µg/mL (≈ 4.64 µM). In the experiment with Candida albicans [7], this compound showed an MIC of 1.5 µg/mL (≈ 3.48 µM). In addition, the Ratio with Candida albicans [4] was determined as 0.31.
`Cn1cc(-c2ccc(Cl)cc2)c(C(c2ccc(Cl)cc2Cl)n2ccnc2)c1` (stereo not given): the MIC50 against Candida albicans [8] worked out at 1 µg/mL (≈ 2.4 µM). In the experiment with Candida albicans [9], this compound came in with an MIC90 of 2 µg/mL (≈ 4.8 µM). For the same compound, the MIC against Candida albicans [10] was determined as 1.31 µg/mL (≈ 3.14 µM). In addition, in the experiment with Candida albicans [4], the Ratio was found to be 0.28.
The compound `Cn1cc(-c2ccccc2Cl)c(C(c2ccc(Cl)cc2Cl)n2ccnc2)c1` (stereo not given) returned an MIC in the experiment on Candida albicans [11] of 1.71 µg/mL (≈ 4.1 µM). The MIC50 with Candida albicans [12] stood at 2 µg/mL (≈ 4.8 µM). This compound displayed an MIC90 with Candida albicans [13] of 2 µg/mL (≈ 4.8 µM). Moreover, the Ratio in the experiment on Candida albicans [4] is on record as 0.36.
In the experiment on Candida albicans [14], `CC(C)=CCn1cc(-c2ccc(Cl)cc2)c(C(c2ccccc2)n2ccnc2)c1` (stereo not given) registered an MIC50 of 0.065 µg/mL (≈ 0.162 µM). For the same compound, the MIC against Candida albicans [15] was 0.194 µg/mL (≈ 0.483 µM). In addition, the MIC90 against Candida albicans [16] is 0.5 µg/mL (≈ 1.24 µM). In addition, the Ratio in the experiment with Candida albicans [4] came to 0.043.
Compound `C=CCn1cc(-c2ccc(Cl)cc2)c(C(c2ccc(Cl)cc2Cl)n2ccnc2)c1` (stereo not given) had an MIC against Candida albicans [17] of 0.73 µg/mL (≈ 1.65 µM). The MIC90 against Candida albicans [18] was found to be 2 µg/mL (≈ 4.52 µM). In the experiment on Candida albicans [19], this compound yielded an MIC50 of 0.5 µg/mL (≈ 1.13 µM). Moreover, the Ratio in the experiment with Candida albicans [4] came out at 0.15.
Take `CCn1cc(-c2ccc(Cl)cc2Cl)c(C(c2ccccc2)n2ccnc2)c1` (stereo not given): the MIC in the experiment on Candida albicans [20] came out at 1.46 µg/mL (≈ 3.68 µM). In addition, the MIC90 against Candida albicans [21] worked out at 2 µg/mL (≈ 5.05 µM). This compound displayed an MIC50 in the experiment on Candida albicans [22] of 1 µg/mL (≈ 2.52 µM). In addition, the Ratio in the experiment on Candida albicans [4] amounted to 0.33.
In the experiment on Candida albicans [23], `CCn1cc(-c2ccc(Cl)cc2)c(C(c2ccccc2)n2ccnc2)c1` (stereo not given) came in with an MIC50 of 1 µg/mL (≈ 2.76 µM). Moreover, in the experiment with Candida albicans [24], the MIC was determined as 5.59 µg/mL (≈ 15.4 µM). The compound also yielded an MIC90 in the experiment on Candida albicans [25] of 8 µg/mL (≈ 22.1 µM). In the experiment on Candida albicans [4], the Ratio is recorded as 0.11.
Take `CCCn1cc(-c2ccc(Cl)cc2)c(C(c2ccccc2)n2ccnc2)c1` (stereo not given): in the experiment on Candida albicans [26], the minimum inhibitory concentration (MIC) was determined as 0.096 µg/mL (≈ 0.255 µM). In the experiment with Candida albicans [27], this compound gave an MIC90 of 0.032 µg/mL (≈ 0.0851 µM). In the experiment with Candida albicans [28], this compound yielded an MIC50 of 0.016 µg/mL (≈ 0.0426 µM). Further, the Ratio in the experiment on Candida albicans [4] turned out to be 0.023.
As for `Clc1ccc(-c2c[nH]cc2C(c2ccccc2)n2ccnc2)cc1` (stereo not given), the MIC50 against Candida albicans [29] was 0.125 µg/mL (≈ 0.374 µM). The MIC in the experiment on Candida albicans [30] is 2.5 µg/mL (≈ 7.49 µM). Further, the MIC90 with Candida albicans [31] turned out to be 4 µg/mL (≈ 12 µM). Also, the Ratio in the experiment with Candida albicans [4] came to 0.66.

The term MIC denotes the lowest concentration that inhibits growth of the organism. What is called MIC90 is the lowest concentration that inhibits either 90% of growth or 90% of the strains tested, depending on the study. A low value points to greater potency. The MIC50 is the lowest concentration that inhibits either 50% of growth or 50% of the strains tested, depending on the study. A higher MIC50 goes with lower susceptibility.
